Activity calls are given as the source filed them. The rule behind the calls is not given here.

Series [1] deals with PANC-1. As to the kind of experiment: Cytotoxicity against human PANC-1 cells assessed as reduction in cell viability measured after 48 hrs by MTT assay. The conditions noted are these: PANC-1, 48 h. Format: functional, cell-based. Put shortly:
(§1)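 Cells seeded 6 × 10⁴ per well, cultured 24 h at 37 °C under 5% CO₂, then exposed to compound for 48 h, with or without 50 µM CuCl₂ or FeCl₃ co-incubation. MTT added for 4 h at 37 °C, formazan dissolved in DMSO, A490 read. IC50 reported as mean (SD), n = 3.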

Series [2] in a line: Stability of compound in pH 7.4 PBS buffer measured after 5 to 24 hrs by RP-HPLC analysis. Format: physicochemical. The conditions noted are these: time 5-24 hrs. In a few lines:
(§2)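 Compound (1 µM) stirred at 37 °C either in PBS (pH 5.0, 7.4 or 10.0) containing 5% DMSO or in DMEM with 10% FBS. Aliquots were analysed by RP-HPLC (0.1% TFA water/methanol gradient, 256 nm) for remaining intact compound, up to 24 h.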

The nature of series [3]: Stability of compound in pH 10 PBS buffer measured after 5 to 24 hrs by RP-HPLC analysis. It is filed as physicochemical. The conditions noted are these: time 5-24 hrs. In a few lines: as §2
Series [4] is described as follows: Cytotoxicity against human RWPE2 cells assessed as reduction in cell viability measured after 48 hrs by MTT assay. It is filed as cell-based. The conditions noted are these: RWPE2, 48 h. Put shortly:
as §1
In general terms: Formazan colour is commonly taken as a measure of viable cells.

A short description of series [5]: Stability of compound in pH 5 PBS buffer measured after 5 to 24 hrs by RP-HPLC analysis. Format: physicochemical. The conditions noted are these: time 5-24 hrs. Put shortly: as §2
For series [6], the system named is SW1990. As to the kind of experiment: Cytotoxicity against human SW1990 cells assessed as reduction in cell viability measured after 48 hrs in presence of CuCl2 by MTT assay. It is filed as functional, cell-based. The conditions noted are these: SW1990, 48 h. In a few lines:
as §1

Series [7] relates to SW1990. As to the kind of experiment: Cytotoxicity against human SW1990 cells assessed as reduction in cell viability measured after 48 hrs by MTT assay. It is filed as functional, cell-based. The conditions noted are these: SW1990, 48 h. In a few lines:
as §1

The nature of series [8]: Stability of compound in DMEM with 10% fetal bovine serum measured after 5 to 24 hrs by RP-HPLC analysis. Format: cell-free. The conditions noted are these: time 5-24 hrs. Put shortly: as §2
The test system of series [9] is SW1990. The series is described as follows: Cytotoxicity against human SW1990 cells assessed as reduction in cell viability measured after 48 hrs in presence of FeCl3 by MTT assay. It is filed as functional, cell-based. The conditions noted are these: SW1990, 48 h. In a few lines: as §1
Series [10] has as its system PANC-1. The series is described as follows: Cytotoxicity against human PANC-1 cells assessed as reduction in cell viability measured after 48 hrs in presence of CuCl2 by MTT assay. Format: functional, cell-based. The conditions noted are these: PANC-1, 48 h. In a few lines: as §1
For series [11], the system named is PANC-1. As to the kind of experiment: Cytotoxicity against human PANC-1 cells assessed as reduction in cell viability measured after 48 hrs in presence of FeCl3 by MTT assay. The conditions noted are these: PANC-1, 48 h. Format: functional, cell-based. In a few lines:
as §1

A short description of series [12]: Cytotoxicity against human H6C7 cells assessed as reduction in cell viability measured after 48 hrs by MTT assay. The conditions noted are these: H6C7, 48 h. Format: cell-based. In a few lines:
as §1

The next series has as its system HeLa. The series is described as follows: Cytotoxicity against human HeLa cells assessed as reduction in cell viability at 10 to 20 uM measured after 48 hrs by MTT assay. It is filed as functional, cell-based. The conditions noted are these: dose 10-20 µM.
A short description of series [13]: Metal chelating activity assessed as compound-Fe3+ complex formation measured after 40 mins by calcein dye based fluorescence assay. The conditions noted are these: dose 10-50 µM. Put shortly:
(§3)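 Calcein (10 µM) in 50 mM HEPES was quenched by 10 µM CuCl₂ (or FeCl₃ for the Fe³⁺ arm). Chelator was added from DMSO stock to a final 10 or 50 µM and incubated 40 min at room temperature. Recovery rate was calculated from fluorescence (λex 485 / λem 520 nm); n = 3.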

Series [14] concerns PANC-1. The series is described as follows: Cytotoxicity against human PANC-1 cells assessed as reduction in cell viability at 20 uM measured after 48 hrs by MTT assay relative to control. Format: functional. Put shortly:
(§4)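 MTT assay with 48 h compound exposure at 10 or 20 µM. Cells seeded 6 × 10⁴ per well and grown 24 h beforehand. MTT 4 h, DMSO solubilisation, A490 read. Percent cell death given as mean ± SD, n = 3.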

The next series deals with HepG2. The series is described as follows: Cytotoxicity against human HepG2 cells assessed as reduction in cell viability at 10 to 20 uM measured after 48 hrs by MTT assay. It is filed as functional, cell-based. The conditions noted are these: dose 10-20 µM. Put shortly:
as §4

Series [15] is described as follows: Metal chelating activity assessed as compound-Cu2+ complex formation measured after 40 mins by calcein dye based fluorescence assay. The conditions noted are these: dose 10-50 µM. In a few lines:
as §3

In the next series the test system is A549. As to the kind of experiment: Cytotoxicity against human A549 cells assessed as reduction in cell viability at 10 to 20 uM measured after 48 hrs by MTT assay. It is filed as functional, cell-based. The conditions noted are these: dose 10-20 µM.
For a further series, the system named is MCF7. As to the kind of experiment: Cytotoxicity against human MCF7 cells assessed as reduction in cell viability at 10 to 20 uM measured after 48 hrs by MTT assay. It is filed as functional, cell-based. The conditions noted are these: dose 10-20 µM. In a few lines: as §4
For series [16], the system named is PANC-1. The series is described as follows: Cytotoxicity against human PANC-1 cells assessed as reduction in cell viability at 10 uM measured after 48 hrs by MTT assay. Format: functional, cell-based. In a few lines: as §4
In series [17] the test system is SW1990. The series is described as follows: Cytotoxicity against human SW1990 cells assessed as reduction in cell viability at 10 to 20 uM measured after 48 hrs by MTT assay. Format: functional, cell-based. The conditions noted are these: dose 10-20 µM. Put shortly:
as §4

Series [18] deals with SW1990. As to the kind of experiment: Induction of apoptosis in human SW1990 cells at 12 uM measured after 24 hrs by Annexin V-FITC/propidium iodide staining based flow cytometry. Format: functional, cell-based. Put shortly:
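SW1990 cells seeded 5 × 10⁵ per well and grown 24 h, then treated 24 h at 8 or 12 µM. Optional 1 h pretreatment with 20 mM NAC or 50 µM carboxyl-PTIO before 12 µM treatment. Cells stained with annexin V-FITC 15 min and PI 5 min at room temperature in the dark, then analysed by flow cytometry. Mean ± SD, n = 3.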
In general terms: In flow cytometry, cells or beads pass a laser one at a time.

On to `CC1(C)OB(c2ccc(COc3cccc4ccc(C(=O)NCCCOc5no[n+]([O-])c5S(=O)(=O)c5ccccc5)nc34)cc2)OC1(C)C`, for which the IC50 was 17.1 µM in the series on PANC-1 [1]; 39.8 µM in [4]; 3.2 µM with SW1990 [6]; 15.7 µM with SW1990 [7]; 20.8 µM in the series on SW1990 [9]; 4.89 µM in the series with PANC-1 [10]. In addition, the IC50 with PANC-1 [11] stood at 25.3 µM; in series [12], 40.4 µM. Also, the Stabilty entry in series [2], in series [3] and in series [5] was “Stable” in each case. Moreover, in series [8], the Stability entry is reported as “Stable”.
`O=C(/C=C\c1ccc2cccc(O)c2n1)N1CCC(Oc2no[n+]([O-])c2S(=O)(=O)c2ccccc2)CC1`: the result in the series on HeLa, with PANC-1 [14], with HepG2, in the series on A549, with MCF7 and in the series with PANC-1 [16] was Active. Moreover, the Activity entry in series [13] and in series [15] was “Dose-dependent effect” in each case.
Take `O=C(/C=C/c1ccc2cccc(O)c2n1)NCCCOc1no[n+]([O-])c1S(=O)(=O)c1ccccc1`: the result in the series on HeLa, with PANC-1 [14], in the series on HepG2, with A549, in the series with MCF7 and in the series with PANC-1 [16] was Active. Also, the Activity result in [13] and in series [15] was “Dose-dependent effect” in each case.
In the case of `O=C(NCCCOc1no[n+]([O-])c1S(=O)(=O)c1ccccc1)c1ccc2cccc(OCc3ccccc3)c2n1`, in the series on SW1990 [17], the outcome was inactive. Moreover, the result in the series with SW1990 [18] was Active.
Turning to `CC1(C)OB(c2ccc(COc3cccc4ccc(C(=O)N5CCC(Oc6no[n+]([O-])c6S(=O)(=O)c6ccccc6)CC5)nc34)cc2)OC1(C)C`, the IC50 in the series with PANC-1 [1] came out at 13.2 µM; in series [4], 28.6 µM; with SW1990 [6], 2.88 µM; in the series with SW1990 [7] it was 12.1 µM; in the series with SW1990 [9] it was 34.2 µM; in the series with PANC-1 [10] it was 3.47 µM. In addition, the IC50 in the series with PANC-1 [11] is 38.2 µM; in series [12], 34.2 µM. Further, the Stabilty result in [2], in [3] and in series [5] was “Stable” in each case. In addition, the Stability result in series [8] is listed as “Stable”.
`O=C(/C=C\c1ccc2cccc(O)c2n1)N1CCN(CCOc2no[n+]([O-])c2S(=O)(=O)c2ccccc2)CC1`: the result with HeLa, in the series with PANC-1 [14], in the series on HepG2, in the series with A549, in the series with MCF7 and in the series on PANC-1 [16] was Active. The Activity entry in series [13] and in series [15] was “Dose-dependent effect” throughout.
Turning to `O=C(NCCOc1no[n+]([O-])c1S(=O)(=O)c1ccccc1)c1ccc2cccc(O)c2n1`, the result with HeLa, with PANC-1 [14], with HepG2, in the series on A549, in the series on MCF7 and with PANC-1 [16] was Active. For the same compound, the Activity result in [13] and in series [15] was “Dose-dependent effect” throughout.
For the compound `O=C(c1ccc2cccc(O)c2n1)N1CCN(CCOc2no[n+]([O-])c2S(=O)(=O)c2ccccc2)CC1`, the result with HeLa, in the series with PANC-1 [14], with HepG2, in the series with A549, with MCF7 and in the series on PANC-1 [16] was Active. Besides, the Activity entry in series [13] and in [15] was “Dose-dependent effect” each time.
For the compound `O=C(c1ccc2cccc(OCc3ccc(B(O)O)cc3)c2n1)N1CCC(Oc2no[n+]([O-])c2S(=O)(=O)c2ccccc2)CC1`, the IC50 in the series with PANC-1 [1] was determined as 16.6 µM; in series [4], 30.1 µM; in the series with SW1990 [6], 3.05 µM; in the series with SW1990 [7], 12.9 µM; in the series with SW1990 [9], 18.7 µM; with PANC-1 [10], 2.69 µM. For the same compound, the IC50 was 20.5 µM in the series with PANC-1 [11] and above 50 µM in series [12]. For the same compound, the Stabilty result in series [2], in series [3] and in series [5] was “Stable” each time. Further, the Stability entry in series [8] is “Stable”.
On to `O=C(/C=C/c1ccc2cccc(O)c2n1)NCCOc1no[n+]([O-])c1S(=O)(=O)c1ccccc1`, for which the outcome with HeLa, in the series with PANC-1 [14], with HepG2, with A549, in the series on MCF7 and in the series with PANC-1 [16] was Active. Further, the Activity entry in series [13] and in series [15] was “Dose-dependent effect” each time.

The IC50 is the midpoint of a concentration-inhibition curve.

The values are drawn from ChEMBL document CHEMBL4732146, “Nitric oxide-donating and reactive oxygen species-responsive prochelators based on 8-hydroxyquinoline as anticancer agents” (Eur J Med Chem, 2021).
